# Assay outcomes from PubChem BioAssay.
# MPTP inh: permeability transition pore inhibition | isolated mouse mitochondria, Ca2+ swelling absorbance, 30 min | inhibition, % at 10 µM | 360,000 compounds, 1.4% hits | AID 602449;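 active = inhibition of 50% or more, scaled per plate between neutral and stimulator controls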;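 note: 0% = DMSO wells given calcium and 100% = 1 mM EGTA wells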
# EBV gp42 block: EBV gp42 inhibition; Q1HVG2; Fluorescence polarization binding assay, mP read-out; inhibition, % (tested at 21.74 µM); 220,000 compounds, 0.42% hits; AID 1085; in the data active = inhibition above about 50%
# Target sequence (Q1HVG2 whole entry, looked up): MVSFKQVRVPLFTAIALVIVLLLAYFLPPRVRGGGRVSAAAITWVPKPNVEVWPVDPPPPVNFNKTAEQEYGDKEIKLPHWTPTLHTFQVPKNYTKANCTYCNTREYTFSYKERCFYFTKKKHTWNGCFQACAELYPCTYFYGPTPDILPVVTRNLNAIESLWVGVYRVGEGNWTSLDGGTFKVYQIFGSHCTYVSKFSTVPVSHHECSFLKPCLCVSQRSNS
# WT yeast gro inh: growth inhibition of WT yeast, mitochondrial fusion screen; mitochondrial fusion phenotypic screen, WT strain; 190,000 compounds, 2.1% hits; inhibition, % at 10 µM; in the data active = inhibition above about 58%; tested in S. cerevisiae
# CHOP inhibitor: blocks CHOP induction under ER stress. 220,000 compounds, 3.8% hits. inhibition, % at 10 µM. CHO-K1 CHOP-promoter luciferase, tunicamycin-induced, 15-18 h;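 active = compounds that reduced the stress-induced luciferase reporter signal by more than about 70% of percent inhibition, limit read from the data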;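 note: 0% = tunicamycin plus vehicle and 100% = wells without tunicamycin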
# GRIN3A LBD mod: modulates the human NR3A ligand-binding domain; Tm shift relative to glycine control, % at 25 µM; NR3A LBD differential scanning fluorimetry, Tm shift; 0% = protein alone, 100% = glycine-bound protein; 340,000 compounds, 2.5% hits;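 active = melting temperature shift of at least 10% of the positive control shift, at one fixed dose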
# Tb MetRS inh: blocks T. brucei methionyl-tRNA synthetase activity. purified T. brucei MetRS, ATP depletion, Kinase-Glo luminescence. inhibition, % at 11.9 µM. 360,000 compounds, 0.4% hits;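 active = inhibition above a per-plate cutoff of the control wells' mean inhibition plus 3 SD, cut at about 5.5% in these data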;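 note: 0% = DMSO wells median and 100% = median of wells with control inhibitor compound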
#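 Material: parasite MetRS enzyme / Replication: singlicate, one well per compound / Signal: luminescence of leftover ATP / Schedule: 2 h aminoacylation at 25 °C after 15 min preincubation / Medium: HEPES-MgCl2-KCl buffer plus DTT, spermine, BSA, pyrophosphatase / Doses: 11.9 µM single point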
# Rh123 counter: membrane potential counter-screen of mitochondrial pore inhibitors. shares compounds with MPTP inh. isolated mitochondria, Rhodamine 123 fluorescence. inhibition, % at 10 µM. 5,000 compounds, 78% hits. AID 624504; in the data active = inhibition above about 22%;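 note: 0% = DMSO vehicle and 100% = positive control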
# MPTP swell DR: MPTP inhibition, dose response swelling confirmation. IC50, µM. isolated mitochondria swelling, absorbance. 780 compounds, 58% hits. shares compounds with MPTP inh; in the data active = IC50 below about 20 µM
# MPTP cs DR: MPTP inhibitor counter-screen activity, dose response. shares compounds with MPTP inh. isolated mitochondria counterscreen, fluorescence read-out. IC50, µM. 780 compounds, 49% hits. AID 651564; in the data active = IC50 below about 80 µM
# * hit, by the source's call; i = inactive; · = no result shown. Shown are actives, neighbours in structure and some others; about 6.4% of the full set was active somewhere.
SMILES,MPTP inh,EBV gp42 block,WT yeast gro inh,CHOP inhibitor,GRIN3A LBD mod,Tb MetRS inh,Rh123 counter,others
COc1ccccc1N=c1scc(-c2ccc3c(c2)NC(=O)CO3)n1CC1CCCO1 (stereo not drawn),64*,-11,4,49,2,0,12,MPTP swell DR=i;MPTP cs DR=41*
O=C1NC(=O)/C(=C\c2ccc(Br)o2)S1,2,·,·,·,2,0,·,
O=C(COC(=O)C1CCCCC1)NCc1ccc(Cl)cc1,0,·,·,·,2,0,·,
CC(C)C(N)c1csc(NC(=O)Nc2ccc(OC(F)(F)F)cc2)n1 (stereo not drawn),70*,·,·,·,·,0,88*,
CN1CCc2c(sc(NC(=O)c3ccc(S(=O)(=O)N4CCCC4)cc3)c2C(N)=O)C1,0,·,·,·,-1,0,·,
CC(C)CC1C(C#N)=C(N)SC(N)=C1C#N,62*,-67,-9,-2,-3,0,78*,
O=C(O)c1ccccc1C(=O)Nc1c(-c2ccccc2)nc2ccccn12,0,·,·,·,0,-1,·,
Cc1ccccc1-n1c(C)cc(/C=N/Nc2ccc([N+](=O)[O-])cn2)c1C,0,-20,-3,16,0,-1,·,
Cc1cccc(NC(=O)Nc2ccc(Oc3c(F)c(F)c(F)c(F)c3F)cc2)c1,88*,-12,5,10,·,0,60*,
COc1ccc(C(=O)NNC(=O)C(C)NC(=O)c2ccccc2NC(=O)c2ccco2)cc1 (stereo not drawn),0,-1,-5,4,-3,0,·,
Cc1cccc(C)c1NC(=O)CNC(=O)c1ccccc1,1,·,·,·,-1,0,·,
CCCCc1ccc(N/C(N)=N/c2nc(C)cc(C)n2)cc1,87*,-5,·,54,-4,0,89*,
COc1ccccc1-[n+]1c(C)cc(/C=C2\Sc3ccccc3N2C)cc1C,104*,-105,·,82*,2,0,102*,
O=C(Nc1ccc(Cl)cc1)Nc1cnccn1,53*,-3,3,11,-23,1,70*,
COc1ccc(Cc2nc3ccccc3[nH]2)cc1OC,0,-22,-23,0,0,1,·,
CC1(C(=O)N2CCOCC2)CCCCC1,0,·,·,·,0,-1,·,
NC(=O)N/N=C/c1ccc(-c2cccc(C(F)(F)F)c2)o1,0,-4,-38,36,-1,0,·,
COc1cccc(OC)c1C1=CC(=O)C[C@H](c2ccc3c(c2)OCO3)C1,0,·,·,·,-3,0,·,
Cc1ccc(/C=N/n2c(C)nnc2C)cc1,-7,-10,2,8,-2,0,·,
CCc1ccc(N=C2NC(=O)/C(=C/c3cc(OC)c(O)c(OC)c3)S2)cc1,2,·,·,·,3,1,·,
C/C(=N\NC(N)=S)c1cc(-c2ccccc2)c(-c2ccccc2)s1,3,·,·,·,-4,0,·,
CCOc1ccc(C(=O)Nc2sc3c(c2C(=O)OC)CC(C)(C)NC3(C)C)cc1,85*,-9,26,-11,-1,0,2,MPTP swell DR=20*;MPTP cs DR=>80
Cc1cccc2sc(NNC(=O)c3cc(-c4cccs4)nc4ccccc34)nc12,68*,-13,59*,6,-5,0,87*,
O=C(NCc1ccccn1)Nc1cc(Cl)cc(Cl)c1,83*,·,·,·,-5,3,100*,
CC(=O)c1ccc(OC2(C)CCN(Cc3ccccc3OC(F)F)C2)cc1 (stereo not drawn),-1,·,·,·,·,0,·,
SMILES,MPTP inh,EBV gp42 block,WT yeast gro inh,CHOP inhibitor,GRIN3A LBD mod,Tb MetRS inh,Rh123 counter,others
Cc1cccc(NC(=S)NCCC(c2ccccc2)c2ccccc2)c1,87*,-4,69*,0,10,0,100*,
Cc1cccc(Nc2ccc(C(=O)N3CCOCC3)cn2)c1,-1,1,-3,13,0,0,·,
Cc1nc2ccccn2c1C(=O)CSc1ccc(Cl)cc1Cl,72*,-6,21,45,-7,0,4,
CC(=O)c1cccc(NC(=S)NC2CCCCCCC2)c1,50*,·,·,·,-6,0,99*,
COc1cc(NC(=O)C(c2ccccc2)c2ccccc2)c(C(=O)O)cc1OC,0,·,·,·,-1,-1,·,
Cc1cccc2sc(NNC(=O)C3=COCCO3)nc12,-1,-3,7,11,1,-1,·,
Cc1ccc(-c2nnc(NCc3ccccc3)c3ccccc23)cc1,65*,-8,-12,35,-10,1,85*,
CCCc1cc(=O)oc2c(C)c(OCC(=O)Nc3ccc(CN4CCOCC4)cc3)ccc12,0,·,·,·,-7,-1,·,
COc1ccc(COCC(O)CN2CCC(CN3C(=O)c4cccc5cccc(c45)C3=O)CC2)cc1OC (stereo not drawn),90*,-3,-13,33,-2,0,18,MPTP swell DR=6.3*;MPTP cs DR=46*
CC(=O)c1ccc(NC(=O)Nc2ccc(Cl)cc2)cc1,85*,-16,17,78*,31*,2,86*,
CCOc1ccccc1N1CC(C(=O)NCCc2ccc(S(N)(=O)=O)cc2)CC1=O (stereo not drawn),2,-10,3,0,-2,0,·,
CC(C1CC1)N(Cc1ccccc1)C(=S)Nc1cccc(C(F)(F)F)c1 (stereo not drawn),65*,-9,76*,75*,0,0,85*,
COc1cc(/C=C2\SC(=O)N(CCN)C2=O)ccc1OS(=O)(=O)c1cc(C)ccc1C,82*,-8,59,93*,-16,-1,-24,MPTP swell DR=7.5*;MPTP cs DR=29*
CCC(Oc1ccccc1)C(=O)Nc1ncc([N+](=O)[O-])s1 (stereo not drawn),89*,-22,46,13,-9,0,98*,
CC(=NNC(=S)Nc1cccc(C)c1)c1ccccn1,52*,·,·,·,-2,-1,62*,
NC(=S)Nc1ccc(Cl)c(Cl)c1,13,-19,·,-3,9,2,·,
COC(=O)Cc1[nH]n(-c2ccccc2)c(=O)c1C(C)=Nc1ccccc1,-1,-10,1,-32,-2,0,·,
Cc1ncc(CO)c(/C=N/NC(=S)Nc2ccc(Cl)c(Cl)c2)c1O,87*,-6,28,46,23*,0,70*,
CCn1c(=O)cc(N2CCN(C(=O)c3ccco3)CC2)[nH]c1=O,1,-4,·,5,-1,0,·,
O=C(Cc1ccc(F)cc1)Nc1nc(-c2ccc(F)c(F)c2)cs1,59*,·,·,·,-1,0,86*,
